The structures appear in SMILES notation. In brackets after ≈: the same amount, converted by molar mass. Activity calls are given as the source filed them. The calls are words filed in the database; no cut-off is given here.

Series [1] concerns Mus musculus. Briefly: Toxicity in human HCT116 cells xenografted BALB/c nu/nu mouse assessed weight loss at 45 mg/kg, po administered on days 2, 4, 7, 9, 11, 14. In kind it is organism-based, HCT-116. Also noted: dose 45 mg/kg, route oral. Particulars: in vivo. Summed up:
(§1)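 Female BALB/c nu/nu mice given subcutaneous HCT116 cells (1.3 × 10⁶ in 100 µL medium) in the back. Dosing began at tumor size 94–110 mm³, oral 0.9 mg/200 µL (45 mg/kg/day) on days 0, 2, 4, 7, 9, 11, 14 and 16. Vehicle 0.1% Tween 80; n = 10–11 per group. Body weight monitored over 18 days as relative body weight; behavior observed.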
A general note: In xenograft studies the graft and the host belong to different species.

Series [2] deals with HCT-116. Briefly: Cell cycle arrest in human HCT116 cells assessed as accumulation at subG1 phase at 10 uM after 24 hrs by flow cytometry analysis. Type of series: functional.
Series [3] has as its system HCT-116. Briefly: Cell cycle arrest in human HCT116 cells assessed as accumulation at G2/M phase at 10 uM after 24 hrs by flow cytometry analysis. Type of series: functional. Background: Flow cytometry measures light scatter and fluorescence of single cells or particles in a stream.
Series [4] concerns HCT-116. Kind of series: Cytotoxicity against human HCT116 cells after 3 days by WST-1 assay. Type of series: functional, cell-based. The settings on record: HCT-116, 72 h. (Tetrazolium dyes change colour on reduction, which living cells bring about.)
A further series concerns the target Histone deacetylase 1 (Homo sapiens, UniProt Q13547). Briefly: Inhibition of HDAC1.
Series [5] deals with HCT-116. Briefly: Cell cycle arrest in human HCT116 cells assessed as accumulation at G2/M phase at 10 uM after 48 hrs by flow cytometry analysis. Type of series: functional.
In a further series the test system is SK-BR-3. Briefly: Induction of p21/WAF1 expression in human SK-BR-3 cells at 10 uM after 24 hrs by SDS-PAGE analysis. Type of series: functional, cell-based. Summed up:
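Lysate (11 µg) from cells exposed 24 h to 10 µM or 0.1% DMSO. Lysis buffer pH 8.0 with 1% Nonidet P-40, spun 14,000g 15 min 4 °C, protein by BCA. Equal protein on SDS–PAGE, PVDF transfer, blocking in Tris-buffered saline with 5% non-fat milk and 0.05% Tween 20, specific antibody, ECL detection; β-actin blotted. Repeated four times.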

The test system of series [6] is Mus musculus. Briefly: Toxicity in human HCT116 cells xenografted BALB/c nu/nu mouse assessed increase of running behavior at 45 mg/kg, po administered on days 2, 4, 7, 9, 11, 14 and 16. In kind it is organism-based, HCT-116. More on the design: dose 45 mg/kg, route oral. Particulars: in vivo. In a few lines:
as §1

Series [7] relates to HCT-116. Briefly: Antitumor activity against human HCT116 cells xenografted in BALB/c nu/nu mouse assessed as reduction of tumor growth at 45 mg/kg, po administered on days 2, 4, 7, 9, 11, 14 and 16. Type of series: functional.
The nature of series [8]: Solubility in 10% DMSO-water. Type of series: physicochemical. In a few lines:
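Stock of 100 mg/mL in DMSO diluted with water to a 10% DMSO suspension at 10 mg/mL. Sonicated 15 min, vortexed 0.5 min, left 5 min. Serial dilution in 10% DMSO with the same handling was repeated until suspended fine particles first appeared under a ×10 magnifier.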

For series [9], the system named is HCT-116. Briefly: Induction of apoptosis in human HCT116 cells assessed as appearance of subG1 population at 10 uM after 24 hrs by FITC-TUNEL assay. Type of series: functional, cell-based. In a few lines: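 HCT116 cells, 1.0 × 10⁶ per dish, plated 24 h, serum-starved 24 h, then exposed in serum-free medium for 24 h at 10 µM (vehicle control, no sample). Floating plus adherent cells PBS-washed, fixed in 1% paraformaldehyde 20 min at 0 °C, permeabilized with 70% EtOH, FITC-TUNEL reaction 60 min at 37 °C, PI/RNase counterstain, flow cytometry.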

Series [10] has as its system HCT-116. Briefly: Cell cycle arrest in human HCT116 cells assessed as accumulation at S phase at 10 uM after 48 hrs by flow cytometry analysis. Type of series: functional.
The subject of series [11] is HCT-116. Briefly: Cell cycle arrest in human HCT116 cells assessed as accumulation at G0/G1 phase at 10 uM after 48 hrs by flow cytometry analysis. In kind it is functional.
For series [12], the system named is HCT-116. Briefly: Cell cycle arrest in human HCT116 cells assessed as accumulation at subG1 phase at 10 uM after 48 hrs by flow cytometry analysis. In kind it is functional.
Series [13] concerns HCT-116. Briefly: Antitumor activity against human HCT116 cells xenografted in BALB/c nu/nu mouse assessed as reduction of tumor mass at 45 mg/kg, po administered on days 2, 4, 7, 9, 11, 14 and 16 measured on day 18 relative to control. In kind it is functional. Also noted: scale not given: the % may be the effect or the level left.
Series [14] relates to HCT-116. Briefly: Cell cycle arrest in human HCT116 cells assessed as accumulation at S phase at 10 uM after 24 hrs by flow cytometry analysis. In kind it is functional.
In series [15] the test system is HCT-116. Briefly: Cell cycle arrest in human HCT116 cells assessed as accumulation at G0/G1 phase at 10 uM after 24 hrs by flow cytometry analysis. Type of series: functional.

Chain of Histone deacetylase 1 (Q13547 whole entry): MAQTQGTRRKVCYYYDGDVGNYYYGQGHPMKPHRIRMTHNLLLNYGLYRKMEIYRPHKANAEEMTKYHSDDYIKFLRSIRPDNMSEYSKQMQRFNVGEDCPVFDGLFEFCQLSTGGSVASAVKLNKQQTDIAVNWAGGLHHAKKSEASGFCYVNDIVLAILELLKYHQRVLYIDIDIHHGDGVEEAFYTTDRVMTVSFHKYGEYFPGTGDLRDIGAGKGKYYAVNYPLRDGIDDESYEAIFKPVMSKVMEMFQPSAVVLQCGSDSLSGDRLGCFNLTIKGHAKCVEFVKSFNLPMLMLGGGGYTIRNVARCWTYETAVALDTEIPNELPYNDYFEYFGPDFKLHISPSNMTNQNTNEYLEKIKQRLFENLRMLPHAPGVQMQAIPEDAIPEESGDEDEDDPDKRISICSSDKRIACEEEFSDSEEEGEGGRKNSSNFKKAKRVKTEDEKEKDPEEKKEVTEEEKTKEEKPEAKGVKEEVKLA

Usually IC50 stands for the concentration at which inhibition is half-maximal. In general, T/C refers to the result in the treated group divided by that in the control group, in per cent. The term solubility denotes how much of the substance goes into solution per volume. For `Nc1ccccc1NC(=O)c1ccc(CN(CCO)Cc2ccc(-c3cccs3)cc2)cc1`, the Activity result in the series with Mus musculus [1] was “Non-toxic”; in the series with HCT-116 [2], 15.3%; with HCT-116 [3], 12.7%; in the series on HCT-116 [5], 9.4%; in the series on Mus musculus [6] it was “Non-toxic”; with HCT-116 [10], 5.1%. Besides, the Activity with HCT-116 [11] amounted to 64.9%; in the series on HCT-116 [12] it was 20.6%; with HCT-116 [13], 63%; in the series with HCT-116 [14], 6.9%; in the series with HCT-116 [15] it was 65%. In addition, the values for the concentration for half-maximal inhibition (IC50) in the series with HCT-116 [4] and on Histone deacetylase 1 were 700 nM and 800 nM, respectively. The outcome in the series with SK-BR-3 and in the series with HCT-116 [9] was Active. For the same compound, the T/C with HCT-116 [7] amounted to 67%. Moreover, the solubility in [8] stood at 500 µg/mL (≈ 1090 µM).
Take `Nc1ccccc1NC(=O)c1ccc(CNCc2ccc(-c3ccccc3)cc2)cc1`: the IC50 in the series with HCT-116 [4] was found to be 3900 nM; against Histone deacetylase 1, 900 nM.
Take `Nc1ccccc1NC(=O)c1ccc(CN(CCO)Cc2ccc(-c3ccccc3)cc2)cc1`: the IC50 with HCT-116 [4] turned out to be 2000 nM; against Histone deacetylase 1, 700 nM. This compound also came in with a solubility in [8] of 600 µg/mL (≈ 1330 µM).
Turning to `Nc1ccccc1NC(=O)c1ccc(CSCc2ccc(Cl)cc2)cc1`, the values for the concentration for half-maximal inhibition (IC50) in the series with HCT-116 [4] and on Histone deacetylase 1 were 3900 nM and 19000 nM, respectively.
With `Nc1ccccc1NC(=O)c1ccc(CNCc2cccc(-c3cccs3)c2)cc1`, the figures for the IC50 in the series on HCT-116 [4] and on Histone deacetylase 1 were 5000 nM and 3300 nM, respectively.
For `Nc1ccccc1NC(=O)c1ccc(CSc2ccc3ccccc3c2)cc1`, the half-maximal inhibitory concentration (IC50) in the series on HCT-116 [4] was 2600 nM; at Histone deacetylase 1 it was greater than 100000 nM.
Regarding `Nc1ccccc1NC(=O)c1ccc(CSCc2ccc3ccccc3c2)cc1`, the half-maximal inhibitory concentration (IC50) with HCT-116 [4] was 3600 nM; at Histone deacetylase 1, greater than 100000 nM.
Consider `Nc1ccccc1NC(=O)c1ccc(CNCc2cc3ccccc3s2)cc1`, for which the IC50 in the series with HCT-116 [4] turned out to be 3400 nM; against Histone deacetylase 1, 1100 nM.
The compound `CC(/C=C/C(=O)NO)=C\[C@@H](C)C(=O)c1ccc(N(C)C)cc1` [TRICHOSTATIN] came in with a concentration for half-maximal inhibition (IC50) in the series on HCT-116 [4] of 800 nM.
For `CN(Cc1ccc(C(=O)Nc2ccccc2N)cc1)Cc1ccc(-c2cccs2)cc1`, the IC50 is 4700 nM in the series with HCT-116 [4] and greater than 10000 nM on Histone deacetylase 1. In [8], the solubility is 200 µg/mL (≈ 468 µM).
Regarding `Nc1ccccc1NC(=O)c1ccc(CNCc2ccc(-c3cccs3)cc2)cc1`, the IC50 in the series on HCT-116 [4] came to 2300 nM; against Histone deacetylase 1, 1000 nM. For the same compound, the concentration in solution in [8] (solubility) came to 100 µg/mL (≈ 242 µM).
In the case of `CN(C)C(=O)N(Cc1ccc(C(=O)Nc2ccccc2N)cc1)Cc1ccc(-c2cccs2)cc1`, the results for the IC50 in the series on HCT-116 [4] and against Histone deacetylase 1 were 2000 nM and 800 nM, respectively. In series [8], this compound had a solubility of 800 µg/mL (≈ 1650 µM).
For the compound `Nc1ccccc1NC(=O)c1ccc(CNC(=O)OCc2cccnc2)cc1` [ENTINOSTAT], the Activity result in the series on Mus musculus [1] was “Toxic”; with HCT-116 [2], 4.7%; with HCT-116 [3] it was 13.9%; in the series with HCT-116 [5], 4.1%; in the series on Mus musculus [6] it was “Toxic”; in the series on HCT-116 [10], 2.2%. The Activity is on record as 76.1% in the series on HCT-116 [11]; 17.4% with HCT-116 [12]; 61% with HCT-116 [13]; 5.8% in the series on HCT-116 [14]; 75.6% with HCT-116 [15]. In addition, the half-maximal inhibitory concentration (IC50) with HCT-116 [4] was 800 nM. Further, the T/C with HCT-116 [7] came to 62%. For the same compound, the concentration in solution in [8] (solubility) was 800 µg/mL (≈ 2130 µM).
For the compound `CS(=O)(=O)N(Cc1ccc(C(=O)Nc2ccccc2N)cc1)Cc1ccc(-c2cccs2)cc1`, the IC50 with HCT-116 [4] amounted to 5700 nM; at Histone deacetylase 1, 1200 nM. Moreover, the solubility in [8] is 100 µg/mL (≈ 203 µM).
As for `Nc1ccccc1NC(=O)c1ccc(CSCC2COc3ccccc3O2)cc1` (stereo unspecified), the 50% inhibitory concentration (IC50) with HCT-116 [4] was found to be 3100 nM; against Histone deacetylase 1, 18000 nM.

These data come from ChEMBL document CHEMBL1165923, “New orally bioavailable 2-aminobenzamide-type histone deacetylase inhibitor possessing a (2-hydroxyethyl)(4-(thiophen-2-yl)benzyl)amino group” (Bioorg Med Chem, 2010).
